# According to ChEMBL document CHEMBL3596100, “The synthesis and biological activity of novel anthracenone-pyranones and anthracenone-furans” (Bioorg Med Chem, 2015):
# What was measured:
# [1] = system: DU-145; assay: Growth inhibition of human DU145 cells after 72 hrs by MTT assay; type: functional; conditions: DU-145, 72 h
# Outline: (§1)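 Cells kept in DMEM with 10% FBS, glutamine, penicillin/streptomycin at 37 °C, 5% CO2; plated in duplicate at 2500–4000 cells/well, dosed 24 h later during log growth. After 72 h drug exposure, MTT read at 540 nm. […] Assays in triplicate, standard error reported.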
# [2] = system: MCF7; assay: Growth inhibition of human MCF7 cells after 72 hrs by MTT assay; type: functional; conditions: MCF7, 72 h; outline: as §1
# [3] = Growth inhibition of human BE(2)-C cells after 72 hrs by MTT assay; type: functional; outline: as §1
# [4] = Growth inhibition of mouse SMA cells after 72 hrs by MTT assay; type: functional; outline: as §1
# [5] = system: HT-29; assay: Growth inhibition of human HT-29 cells after 72 hrs by MTT assay; type: functional; conditions: HT-29, 72 h; outline: as §1
# [6] = system: A-431; assay: Growth inhibition of human A431 cells after 72 hrs by MTT assay; type: functional; conditions: A-431, 72 h; outline: as §1
# [7] = Growth inhibition of human U87 cells after 72 hrs by MTT assay; type: functional, U-87MG ATCC; conditions: U-87 MG; outline: as §1
# [8] = Growth inhibition of human H460 cells after 72 hrs by MTT assay; type: functional; conditions: NCI-H460, 72 h; outline: as §1
# [9] = Growth inhibition of human SJ-G2 cells after 72 hrs by MTT assay; type: functional; conditions: SJ-G2, 72 h; outline: as §1
# [10] = Growth inhibition of human MIA cells after 72 hrs by MTT assay; type: functional; outline: as §1
# [11] = system: A2780; assay: Growth inhibition of human A2780 cells after 72 hrs by MTT assay; type: functional; conditions: A2780, 72 h; outline: as §1
GI50 [1] [µM],GI50 [2] [µM],GI50 [5] [µM],GI50 [6] [µM],GI50 [11] [µM],SMILES,GI50 [3] [µM],GI50 [4] [µM],GI50 [7] [µM],GI50 [8] [µM],GI50 [9] [µM],GI50 [10] [µM]
24,8.8,24,12,12,Cc1cc2c(c3oc(=O)cc(CCCCl)c13)C(=O)c1c(OC(C)C)cccc1C2=O,27,16,12,25,27,17
25,13,18,23,11,Cc1cc2c(c3oc(CCCCl)cc13)C(=O)c1c(OC(C)C)cccc1C2=O,43,22,18,27,25,34
11,15,18,20,9.5,CCCCc1cc(=O)oc2c3c(cc(C)c12)C(=O)c1cccc(OC(C)C)c1C3=O,13,12,14,19,13,13
1.9,3.5,9.7,5.8,5,CC(=O)c1cc2c(C)cc3c(c2o1)C(=O)c1c(OC(C)C)cccc1C3=O,4.6,2.3,8.4,17,2.2,9.7
27,13,11,19,13,Cc1cc2c(c3oc(=O)c([Si](C)(C)C)cc13)C(=O)c1c(OC(C)C)cccc1C2=O,28,11,19,21,14,11
40,20,30,19,28,Cc1cc2c(c3oc(=O)c(C(C)(C)O)cc13)C(=O)c1c(OC(C)C)cccc1C2=O,27,30,30,22,14,23
29,14,13,17,12,Cc1cc2c(c3oc(=O)c(C(C)(C)C)cc13)C(=O)c1c(OC(C)C)cccc1C2=O,33,12,17,20,12,12
7.7,5.9,11,9.8,6.4,Cc1cc2c(c3oc(CCCC#N)cc13)C(=O)c1c(OC(C)C)cccc1C2=O,23,10,6.1,9.4,8.4,10
20,19,15,17,21,Cc1cc2c(c3oc(=O)c(CCCCl)cc13)C(=O)c1c(OC(C)C)cccc1C2=O,33,19,16,19,15,20

# Second part, the compound before the results:
SMILES,GI50 [1] [µM],GI50 [2] [µM],GI50 [5] [µM],GI50 [6] [µM],GI50 [11] [µM],GI50 [3] [µM],GI50 [4] [µM],GI50 [7] [µM],GI50 [8] [µM],GI50 [9] [µM],GI50 [10] [µM]
CCCc1cc2c(C)cc3c(c2o1)C(=O)c1c(O)cccc1C3=O,0.86,2.2,1.2,2.3,1.5,0.88,1.3,6.6,3.1,1,1.7
CCC(C)(O)c1cc2c(C)cc3c(c2oc1=O)C(=O)c1c(OC(C)C)cccc1C3=O (configuration not stated),26,16,11,15,19,22,23,25,16,9,14
Cc1cc2c(c3oc(C(C)O)cc13)C(=O)c1c(O)cccc1C2=O (configuration not stated),28,21,13,9,7.3,19,12,20,17,17,15
Cc1cc2c(c3oc(CCCC#N)cc13)C(=O)c1c(O)cccc1C2=O,0.46,4.7,1.9,13,6.5,0.99,5.4,11,15,32,2.6
Cc1cc2c(c3oc(CCC(F)(F)F)cc(=O)c13)C(=O)c1c(O)cccc1C2=O,0.29,0.28,0.94,0.51,0.34,0.2,0.48,2.9,0.87,0.49,0.28
CCCc1cc(=O)c2c(C)cc3c(c2o1)C(=O)c1c(O)cccc1C3=O,1.2,1.8,3.2,1.6,2.4,1.8,1.5,2.8,1.4,1.7,1.7
CCC(C)(OCc1ccccc1)c1cc2c(C)cc3c(c2oc1=O)C(=O)c1c(O)cccc1C3=O (configuration not stated),8.8,5.3,5.6,4,7,6.7,6.1,14,5.1,3.9,3.9
CCCCCC(=O)c1cc2c(C)cc3c(c2o1)C(=O)c1c(OC(C)C)cccc1C3=O,0.85,2,0.88,1.4,2.3,0.75,1.8,4.2,6.8,4.2,1.1
CCc1cc(=O)c2c(C)cc3c(c2o1)C(=O)c1c(OC)cccc1C3=O,4.8,4.1,4.5,5.7,5.3,4.1,6.5,14,4.8,4.3,5.4
CC(=O)c1cc2c(C)cc3c(c2o1)C(=O)c1c(O)cccc1C3=O,2,2.1,4.7,4.8,2,2.9,1.5,5.5,9.6,1.8,9.5
C=C(C)c1cc(=O)c2c(C)cc3c(c2o1)C(=O)c1c(O)cccc1C3=O,1.5,1.4,1.6,1.8,1.6,5.9,1.7,3.4,3.9,4.7,2
Cc1cc2c(c3oc(CCCCl)cc13)C(=O)c1c(O)cccc1C2=O,0.44,0.66,1.9,0.59,0.45,0.38,0.69,0.97,1.9,37,0.55
CCc1cc(=O)c2c(C)cc3c(c2o1)C(=O)c1c(OC(C)C)cccc1C3=O,1.9,4.3,4.8,5.7,5.8,2.2,3.9,8.7,6.9,16,3.4
Cc1cc2c(c3oc(C(C)O)cc13)C(=O)c1c(OC(C)C)cccc1C2=O (configuration not stated),28,24,24,19,16,20,29,35,17,14,19
CCCCCCc1cc2c(C)cc3c(c2o1)C(=O)c1c(O)cccc1C3=O,25,15,17,18,12,21,9.3,25,17,32,13
CCCc1cc(=O)c2c(C)cc3c(c2o1)C(=O)c1c(OC)cccc1C3=O,5.3,6.4,5.5,6.6,6.4,6.1,6,6.4,5.3,5.3,7.1
Cc1cc2c(c3oc(C(=O)c4ccccc4)cc13)C(=O)c1c(OC(C)C)cccc1C2=O,0.95,1.1,1.4,1.77,2.1,0.83,2.2,2.3,2.9,36,1.7
Cc1cc2c(c3oc(=O)c(CCCC#N)cc13)C(=O)c1c(O)cccc1C2=O,3.2,12,14,12,10,11,9.8,11,9,22,15
